Columns and labels:
[1] = biological target: T1, Tyrosine-protein phosphatase non-receptor type 1 (Homo sapiens) (UniProt P18031); test: Inhibition of PTP1B at 100 uM
T1 sequence (whole entry): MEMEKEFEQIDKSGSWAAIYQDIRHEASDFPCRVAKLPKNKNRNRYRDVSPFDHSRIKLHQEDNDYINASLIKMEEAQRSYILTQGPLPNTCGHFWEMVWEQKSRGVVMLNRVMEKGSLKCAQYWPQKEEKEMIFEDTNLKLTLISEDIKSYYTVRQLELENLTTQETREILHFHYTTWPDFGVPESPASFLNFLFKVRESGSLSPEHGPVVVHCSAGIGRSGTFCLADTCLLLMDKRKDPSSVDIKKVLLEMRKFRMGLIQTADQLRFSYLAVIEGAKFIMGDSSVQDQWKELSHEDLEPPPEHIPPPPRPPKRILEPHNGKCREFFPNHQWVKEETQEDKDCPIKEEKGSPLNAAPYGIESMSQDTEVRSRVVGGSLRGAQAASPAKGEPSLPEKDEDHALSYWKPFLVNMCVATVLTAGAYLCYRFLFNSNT
Procedure, shortened: (§1)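 Test compound preincubated 10 min with enzyme in the reaction system before residual phosphatase activity was read. Substrate was 10 mM p-nitrophenylphosphate in 50 mM HEPES pH 7.0 with 1 mM each of EDTA and DTT. The reaction was stopped with 0.1 N NaOH and absorbance read at 410 nm. No-enzyme blanks run in parallel corrected for non-enzymic hydrolysis.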

[2] = biological target: T2, Tyrosine-protein phosphatase non-receptor type 1 (Homo sapiens, UniProt P18031); test: Inhibition of PTP1B; procedure, shortened: as §1
T2 sequence (P18031 whole entry): T1 sequence (whole entry)

Rattus norvegicus = test: Antihyperglycemic activity in Streptozotocin-induced diabetic rat at 100 mg/kg; type: functional

Row | Compound | inhibition [1] | IC50 [2] | Ki [2] | inhibition in vivo at 100 mg/kg (Rattus norvegicus)
1 | COc1ccc(C2CC(c3ccc4occc4c3OC)=NO2)cc1 (stereo unspecified) | 49.1% | 150 µM | 27.5 µM | 
2 | COc1c(C2=NOC(c3ccccn3)C2)cc(OC)c2occc12 (stereo unspecified) | 18.4% |  |  | 
3 | COc1c(-c2ccccc2)oc2c(ccc3occc32)c1=O [KARANJIN] | 15.8% |  |  | 35%
4 | COc1c(C2=NOC(c3ccccn3)C2)ccc2occc12 (stereo unspecified) | 17.4% |  |  | 
5 | COc1c(C2=NOC(c3ccncc3)C2)ccc2occc12 (stereo unspecified) | 14.7% |  |  | 
6 | COc1c(C2=NOC(n3ccnc3)C2)ccc2occc12 (stereo unspecified) | 14.9% |  |  | 
7 | COc1c(C2=NOC(c3ccccc3)C2)cc(OC)c2occc12 (stereo unspecified) | 80.4% | 76 µM | 30 µM | 
8 | COc1c(C2=NOC(c3ccccc3)C2)ccc2occc12 (stereo unspecified) | 22.5% | 227 µM | 45 µM | 
9 | COC(=O)C1C(c2ccc3occc3c2OC)=NOC1c1ccccc1 (stereo unspecified) | 18.5% | 199 µM | 72.5 µM | 
10 | COc1ccc(C2CC(c3cc(OC)c4occc4c3OC)=NO2)cc1 (stereo unspecified) | 79.6% | 81 µM | 32 µM | 
